One compound from ChEMBL document CHEMBL4038311, “An Ursolic Acid Derived Small Molecule Triggers Cancer Cell Death through Hyperstimulation of Macropinocytosis” (J Med Chem, 2017) can be followed below.

The subject of test [1] is HeLa. Nature of the test: Induction of macropinocytosis-like cytosolic vacuolization in human HeLa cells at 20 uM measured within 4 hrs by time lapse phase contrast microscopic analysis. The format is functional, cell-based. The gist of the method: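 HeLa plated at 50,000 per glass-bottom dish, pre-incubated overnight, then given 20 µM in a live-cell chamber (37 °C, 5% CO2). Phase-contrast frames captured every 90 sec.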

In the next test the test system is MCF7. Nature of the test: Anticancer activity against human MCF7 cells assessed as vacuole formation at 20 uM after 24 hrs by phase contrast microscopic analysis. The format is functional, cell-based.
In test [2] the test system is HeLa. Nature of the test: Induction of methuosis in human HeLa cells assessed as increase in number of cells with macropinosomes at 20 uM preincubated cells with macropinocytosis inhibitor EIPA for 30 mins followed by compound addition measured up to 72 hrs. The format is functional, cell-based. The procedure, abridged:
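HeLa pretreated 30 min with or without 50 µM EIPA, then given 20 µM or DMSO for 4, 8, 12, 18, 24, 36, 48, 60 and 72 h. Cells bearing macropinosomes scored manually from field images and expressed as percentage of cells.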

Test [3] concerns HeLa. Briefly: Anticancer activity against human HeLa cells assessed as vacuole formation at 20 uM after 24 hrs by phase contrast microscopic analysis. The format is functional, cell-based.
Test [4] concerns HeLa. Briefly: Induction of methuosis in human HeLa cells assessed as increase in vacuole formation preincubated cells with actin inhibitor cytochalasin D for 1 hr followed by compound addition measured after 24 hrs by phase contrast microscopic analysis. The format is functional, cell-based. The gist of the method: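 HeLa cells grown in DMEM with 10% FBS, 100 U/ml penicillin and 100 µg/ml streptomycin at 37 °C, 5% CO2 humidified air. The inhibitor was added before compound exposure. Vacuolization was judged in live cells by phase-contrast microscopy.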

A further test has as its system HT-1080. Nature of the test: Anticancer activity against human HT1080 cells assessed as cell viability at 20 uM after 48 hrs by CCK8 assay relative to control. The format is functional. The following applies: HT-1080, 48 h, read-out: Activity. The gist of the method:
(§1)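 Cells (5000/well, pre-incubated overnight) exposed to 20 µM for 48 h. CCK-8 absorbance read at 450 nm. Viability given as percent of vehicle (DMSO) control, mean ± SD. Six parallel wells per condition, at least three independent repeats.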

Test [5] deals with HeLa. Briefly: Induction of macropinocytosis-like cytosolic vacuolization in human HeLa cells at 20 uM after 24 hrs by transmission electron microscopic analysis. The format is functional, cell-based. The gist of the method:
(§2)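 HeLa exposed to 20 µM for 24 h, then fixed, dehydrated and resin-embedded. Ultrathin sections on copper grids stained with uranyl acetate and lead citrate, then examined by TEM.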

Test [6] concerns HeLa. Nature of the test: Induction of autophagy in human HeLa cells assessed as conversion of LC3-1 to LC3-2 at 15 to 25 uM after 24 hrs by Western blot analysis. The format is functional, cell-based. The gist of the method:
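HeLa given indicated concentrations or 0.1% DMSO for 24 h. RIPA lysates, BCA-normalized, SDS-PAGE and PVDF transfer. Probed with anti-LC3 (overnight, 4 °C) after 5% milk block, infrared detection, GAPDH for normalization.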
A general note: A western blot detects proteins with antibodies after separation by electrophoresis.

For test [7], the system named is HeLa. Briefly: Induction of macropinocytosis in human HeLa cells assessed as colocalization of lucifer yellow and early endosomal marker EEA1 at 20 uM after 6 to 24 hrs by confocal microscopic analysis. The format is functional, cell-based. The procedure, abridged: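 HeLa on poly-L-lysine coverslips given 0.1% DMSO or 20 µM for indicated times, then loaded with Lucifer yellow CH. Fixed in 4% PFA 30 min, permeabilized with 0.1% Triton X-100, blocked with 5% BSA. Anti-EEA1, -LAMP1 or -Rab7 applied overnight at 4 °C, Alexa488 secondary 1 h, DAPI counterstain. Confocal imaging.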

Test [8] has as its system HeLa. Nature of the test: Induction of macropinocytosis in human HeLa cells assessed as formation of mitochondrial degradative compartments at 20 uM after 24 hrs by Mitotracker red staining-based confocal microscopic analysis. The format is functional, cell-based. The gist of the method:
(§3)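 HeLa given 20 µM for 24 h, then labelled live with 50 nM LysoTracker Red (30 min) or 200 nM MitoTracker Red CMXRos (1 h) in medium, after Lucifer yellow loading. Imaged live by confocal microscopy.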

For test [9], the system named is HeLa. Nature of the test: Induction of methuosis in human HeLa cells assessed as decrease in cell viability preincubated cells with vacuolar-type H+-ATPase inhibitor Baf-A1 for 1 hr followed by compound addition measured after 48 hrs by CCK8 assay. The format is functional, cell-based. The gist of the method:
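HeLa incubated 1 h with 100 nM Baf-A1 before compound addition. Viability measured by CCK-8 at 450 nm against DMSO control.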
On the technique in general: Formazan colour is commonly taken as a measure of viable cells.

The test system of test [10] is HeLa. Nature of the test: Anticancer activity against human HeLa cells assessed as reduction in colony formation after 48 hrs by Giemsa staining-based assay. The format is functional, cell-based. The gist of the method: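 HeLa cells exposed 48 h to 15, 20 or 25 µM, then reseeded at 500 cells/well in six-well plates. After 15 days, colonies fixed in methanol, stained with Giemsa, photographed and counted.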

Test [11] has as its system HeLa. Nature of the test: Induction of methuosis in human HeLa cells assessed as increase in vacuole formation preincubated cells with vacuolar-type H+-ATPase inhibitor Baf-A1 for 1 hr followed by compound addition measured after 24 hrs by phase contrast microscopic analysis. The format is functional, cell-based. The gist of the method: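 HeLa cells (DMEM, 10% FBS, penicillin/streptomycin, 37 °C, 5% CO2) were given 100 nM bafilomycin A1 for 1 h before compound addition. Vacuole formation was then scored by phase-contrast imaging of live cells.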

Test [12] concerns HeLa. Nature of the test: Induction of methuosis in human HeLa cells assessed as decrease in cell viability preincubated cells with actin inhibitor cytochalasin D for 1 hr followed by compound addition measured after 48 hrs by CCK8 assay. The format is functional, cell-based.
A further test relates to HepG2. Briefly: Anticancer activity against human HepG2 cells assessed as cell viability at 20 uM after 48 hrs by CCK8 assay relative to control. The format is functional. The following applies: HepG2, 48 h, read-out: Activity. The gist of the method:
as §1

In test [13] the test system is HeLa. Nature of the test: Induction of macropinocytosis in human HeLa cells assessed as formation of lysosomal degradative compartments at 20 uM after 24 hrs by Lysotracker red staining-based confocal microscopic analysis. The format is functional, cell-based. The procedure, abridged: as §3
The test system of test [14] is HeLa. Nature of the test: Induction of apoptosis in human HeLa cells assessed as pyknotic chromatin formation at 20 uM after 24 hrs by transmission electron microscopic analysis. The format is functional, cell-based. The gist of the method:
as §2

The test system of test [15] is HeLa. Briefly: Anticancer activity against human HeLa cells assessed as vacuole formation at 20 uM preincubated cells with Z-VAD-FMK for 1 hr followed by compound addition measured after 24 hrs by phase contrast microscopic analysis. The format is functional, cell-based. The procedure, abridged:
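HeLa pretreated 1 h with or without z-VAD-FMK, then given 20 µM or DMSO. Phase-contrast images taken at 24 h.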

Test [16] deals with HeLa. Briefly: Anticancer activity against human HeLa cells assessed as cell viability at 20 uM after 24 to 72 hrs by CCK8 assay relative to control. The format is functional. The following applies: read-out: Activity. The gist of the method:
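HeLa cells seeded at 5000/well and pre-incubated overnight, then exposed to 20 µM. CCK-8 absorbance at 450 nm read at 24, 48 and 72 h, relative to DMSO-treated control. Six wells per condition, experiments repeated at least three times.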

Test [17] has as its system HeLa. Briefly: Induction of apoptosis in human HeLa cells assessed as increase in cleaved caspase-3 levels at 20 to 30 uM after 24 hrs by Western blot analysis. The format is functional, cell-based. The procedure, abridged: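 HeLa given indicated concentrations. RIPA lysates, BCA-quantified, SDS-PAGE and PVDF transfer. Anti-caspase-3 or anti-PARP1 applied overnight at 4 °C after 1 h 5% milk block, secondary 2 h at RT. Infrared imaging, GAPDH as loading control.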

Structures are written as SMILES. The source made the active and inactive calls. The rule behind the calls is not given here.

Consider `C[C@H]1[C@H](C)CC[C@]2(C(=O)O)CC[C@]3(C)C(=CC[C@@H]4[C@@]5(C)Cc6cnn(-c7ccc(C#N)cc7)c6C(C)(C)[C@@H]5CC[C@]43C)[C@H]12`, for which the outcome in the test on HeLa [1], in the test on MCF7, in the test on HeLa [3], in the test with HeLa [5], in the test on HeLa [6] and in the test on HeLa [7] was Active. In addition, the outcome with HeLa [8], in the test on HeLa [13], in the test on HeLa [15] and with HeLa [17] was Active. Moreover, the result with HeLa [2], with HeLa [4], in the test with HeLa [9], with HeLa [11], in the test with HeLa [12] and in the test with HeLa [14] was inactive. The viability at 20 µM in the test with HT-1080 amounted to 26.8%; in the test with HepG2, 27.9%; in the test on HeLa [16], 74.2%. In addition, the Activity entry in the test on HeLa [10] was “Dose-dependent effect”.
